Active and inactive are the calls of the source. The rule behind the calls is not given here. Residues, ends and D or L forms follow the SMILES beside them.

Usually Kd stands for a measure of binding affinity in units of concentration. Lower therefore signals tighter binding. As a reminder, the EC50 is the concentration needed to bring the measured effect to its halfway point.

The target of test [1] is T1, von Hippel-Lindau disease tumor suppressor/Receptor-interacting serine/threonine-protein kinase 1 (Homo sapiens, UniProt Q13546+P40337). Briefly: PROTAC activity at VHL/wild type nLuc-fused N-terminal RIPK1 kinase domain (unknown origin) expressed in HEK293T cells assessed as induction of protein degradation measured after 24 hrs in presence of furimazine substrate by Nano-Glo luciferase based luminescence analysis. Format: cell-based. In outline:
(§1)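 HEK293T cells transiently transfected with nLuc (WT or K0)-RIPK1 kinase domain (1-324) through a 24-residue linker, expressed 24–36 h. Replated at 20,000 cells/well in Opti-MEM with 4% FBS. Treated 24 h with 1.6–1,000 nM (5-fold, 1% DMSO). Medium removed, Nano-Glo substrate 1:100 in PBS added, live-cell luminescence read. Three-parameter inhibitor fit; at least two biological batches.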
Target sequence in this assay (Q13546 whole entry, the tested form may be a part): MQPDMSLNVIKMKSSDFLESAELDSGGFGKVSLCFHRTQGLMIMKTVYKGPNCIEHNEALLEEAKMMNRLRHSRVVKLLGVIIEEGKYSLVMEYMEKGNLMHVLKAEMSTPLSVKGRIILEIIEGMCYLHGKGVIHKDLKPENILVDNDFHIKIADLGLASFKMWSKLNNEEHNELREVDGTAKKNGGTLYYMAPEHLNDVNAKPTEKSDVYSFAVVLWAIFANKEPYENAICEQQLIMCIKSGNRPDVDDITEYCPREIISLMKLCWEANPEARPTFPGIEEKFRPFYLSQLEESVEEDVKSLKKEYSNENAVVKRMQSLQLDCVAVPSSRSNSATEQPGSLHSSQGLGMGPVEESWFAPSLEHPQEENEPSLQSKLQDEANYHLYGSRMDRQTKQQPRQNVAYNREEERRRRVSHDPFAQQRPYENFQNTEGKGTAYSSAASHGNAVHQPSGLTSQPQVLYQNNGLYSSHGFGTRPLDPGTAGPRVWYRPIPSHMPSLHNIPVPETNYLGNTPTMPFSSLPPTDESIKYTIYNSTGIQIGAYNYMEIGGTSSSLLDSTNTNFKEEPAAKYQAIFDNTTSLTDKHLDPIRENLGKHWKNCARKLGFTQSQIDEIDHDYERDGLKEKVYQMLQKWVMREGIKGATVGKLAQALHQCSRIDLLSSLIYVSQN
Target sequence in this assay (P40337 whole entry, the tested form may be a part): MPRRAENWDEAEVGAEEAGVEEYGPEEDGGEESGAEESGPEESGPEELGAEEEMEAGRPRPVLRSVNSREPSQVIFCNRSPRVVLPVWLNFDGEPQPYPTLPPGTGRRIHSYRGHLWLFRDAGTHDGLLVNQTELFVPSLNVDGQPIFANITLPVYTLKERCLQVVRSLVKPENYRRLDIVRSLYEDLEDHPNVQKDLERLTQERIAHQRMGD

The target of test [2] is T1, von Hippel-Lindau disease tumor suppressor/Receptor-interacting serine/threonine-protein kinase 1. Briefly: PROTAC activity at VHL/nLucK0-fused N-terminal RIPK1 kinase domain (unknown origin) expressed in HEK293T cells assessed as induction of protein degradation measured after 24 hrs in presence of furimazine substrate by Nano-Glo luciferase based luminescence analysis. Format: cell-based. In outline:
as §1
Target sequence in this assay (Q13546 whole entry, the tested form may be a part): as the sequence (Q13546 whole entry, the tested form may be a part) above
Target sequence in this assay (P40337 whole entry, the tested form may be a part): as the sequence (P40337 whole entry, the tested form may be a part) above

Test [3] is filed under the species Homo sapiens. Nature of the test: Binding affinity to His-tagged LgBiT (unknown origin) assessed as off-rate constant protein immobilized on chip surface with surface density of 1000 pg/mm2 by grating-coupled interferometry. Summed up: (§2)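 His-LgBiT, purified in-house from E. coli BL21(DE3), captured at 50 µg/mL in PBS on a Ni-charged PCP-NTA chip. Two flow channels reached 3000 and 1000 pg/mm2. Kinetics were run in 0.01 M HEPES, 0.15 M NaCl, 0.05% P20, pH 7.4. kon and koff came from a global association-then-dissociation fit.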

Test [4] is filed under the species Homo sapiens. Nature of the test: Binding affinity to His-tagged LgBiT (unknown origin) assessed as on-rate constant protein immobilized on chip surface with surface density of 1000 pg/mm2 by grating-coupled interferometry. Summed up:
as §2

The species named for test [5] is Homo sapiens. Nature of the test: Binding affinity to His-tagged LgBiT (unknown origin) assessed as off-rate constant protein immobilized on chip surface with surface density of 3000 pg/mm2 by grating-coupled interferometry. In outline: as §2
A short description of test [6]: Binding affinity to His-tagged LgBiT (unknown origin) immobilized on chip surface with surface density of 1000 pg/mm2 by grating-coupled interferometry. Also on record: species or system Homo sapiens. In outline:
as §2

A short description of test [7]: Binding affinity to His-tagged LgBiT (unknown origin) immobilized on chip surface with surface density of 3000 pg/mm2 by grating-coupled interferometry. Also on record: species or system Homo sapiens. In outline: as §2
A short description of test [8]: Binding affinity to His-tagged LgBiT (unknown origin) incubated for 30 mins measured after subtracting LgBiT signal in presence of PBS by Nano-Glo luciferase based luminescence analysis. More on the design: species or system Homo sapiens. In outline: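 Incubated 30 min, then Nano-Glo substrate was added and luminescence read. The LgBiT-only (PBS) baseline was subtracted before the three-parameter agonist fit.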

The nature of test [9]: Binding affinity to His-tagged LgBiT (unknown origin) incubated for 30 mins by Nano-Glo luciferase based luminescence analysis. Also on record: species or system Homo sapiens. In outline: (§3)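 Equilibrated 30 min at room temperature, then Nano-Glo substrate was added and luminescence read. EC50 from a three-parameter agonist fit; at least 3 technical replicates.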
The species named for test [10] is Homo sapiens. Briefly: Binding affinity to His-tagged LgBiT (unknown origin) assessed as on-rate constant protein immobilized on chip surface with surface density of 3000 pg/mm2 by grating-coupled interferometry. Summed up: as §2
Test [11] is described as follows: Binding affinity to LgBiT (unknown origin) incubated for 30 mins by Nano-Glo luciferase based luminescence analysis. More on the design: species or system Homo sapiens. In outline: as §3
For test [12], the target named is T1, von Hippel-Lindau disease tumor suppressor/Receptor-interacting serine/threonine-protein kinase 1. Briefly: PROTAC activity at VHL/nLucK0-fused N-terminal RIPK1 kinase domain (unknown origin) expressed in HEK293T cells assessed as induction of protein degradation at 1.6 to 1000 nM measured after 24 hrs by immunoblot analysis. Format: cell-based. Conditions: dose 1.6-1000 nM. Summed up: (§4)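 HEK293T cells transfected with nLuc (WT or K0)-RIPK1 kinase domain, plated in 12-well plates and treated 24 h. Lysed in RIPA with protease/phosphatase inhibitors and benzonase. 20 µg protein run on SDS-PAGE and transferred to PVDF. Probed overnight at 4 °C with anti-RIPK1 (1:1000) and β-actin (1:4000), then HRP secondary and ECL.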
(In general: In western blotting, separated proteins are transferred to a membrane and probed.)
Target sequence in this assay (P40337 whole entry, looked up, the tested form may be a part): as the sequence (P40337 whole entry, the tested form may be a part) above
Target sequence in this assay (Q13546 whole entry, looked up, the tested form may be a part): as the sequence (Q13546 whole entry, the tested form may be a part) above

The target is the same in test [13]. Briefly: PROTAC activity at VHL/wild type nLuc-fused N-terminal RIPK1 kinase domain (unknown origin) expressed in HEK293T cells assessed as induction of protein degradation measured after 24 hrs in presence of furimazine substrate by Nano-Glo luciferase based luminescence analysis relative to control. Format: cell-based. Summed up: as §1
Target sequence in this assay (P40337 whole entry, looked up, the tested form may be a part): as the sequence (P40337 whole entry, the tested form may be a part) above
Target sequence in this assay (Q13546 whole entry, looked up, the tested form may be a part): as the sequence (Q13546 whole entry, the tested form may be a part) above
Test [14] has the same target. Nature of the test: PROTAC activity at VHL/wild type nLuc-fused N-terminal RIPK1 kinase domain (unknown origin) expressed in HEK293T cells assessed as induction of protein degradation at 1.6 to 1000 nM measured after 24 hrs by immunoblot analysis. Format: cell-based. Conditions: dose 1.6-1000 nM. Summed up: as §4
Target sequence in this assay (P40337 whole entry, looked up, the tested form may be a part): as the sequence (P40337 whole entry, the tested form may be a part) above
Target sequence in this assay (Q13546 whole entry, looked up, the tested form may be a part): as the sequence (Q13546 whole entry, the tested form may be a part) above

Consider `Cc1ncsc1-c1ccc([C@H](C)NC(=O)[C@H]2C[C@H](O)CN2C(=O)[C@@H](NC(=O)CCCCCCCCCCC(=O)NCCCn2cc(-c3ccc4c(c3)CCN4C(=O)Cc3cccc(OC(F)(F)F)c3)c3c(N)ncnc32)C(C)(C)C)cc1`, for which the DC50 entry in [1] and in test [2] was “Not Active” each time.

For the compound `CC[C@H](C)[C@H](NC(=O)[C@H](CCCNC(=N)N)NC(=O)[C@H](CCCNC(=N)N)NC(=O)[C@H](Cc1ccccc1)NC(=O)[C@H](CC(C)C)NC(=O)[C@H](CCCNC(=N)N)NC(=O)[C@H](Cc1c[nH]c2ccccc12)NC(=O)CNC(=O)[C@H](CO)NC(=O)[C@@H](N)C(C)C)C(=O)N[C@@H](CO)C(=O)O` (H-VSGWRLFRRIS-OH), the K in the test listed under Homo sapiens [3] was 5 10^-4/s; in the test filed under Homo sapiens [4] it was 7.7 10^5/M/s; in the test listed under Homo sapiens [5], 6.7 10^-3/s; in the test listed under Homo sapiens [10], 3.6 10^5/M/s. The figures for the Kd in [6] and in test [7] were 0.7 nM and 1.8 nM, respectively. Further, the values for the EC50 in test [8], in test [9] and in [11] were 16 nM, 8.7 nM and 6.2 nM, respectively.

On to `CC[C@H](C)[C@H](NC(=O)[C@H](CCCCN)NC(=O)[C@H](CCCCN)NC(=O)[C@H](Cc1ccccc1)NC(=O)[C@H](CC(C)C)NC(=O)[C@H](CCCNC(=N)N)NC(=O)[C@H](Cc1c[nH]c2ccccc12)NC(=O)CNC(=O)[C@H](CO)NC(=O)[C@@H](N)C(C)C)C(=O)N[C@@H](CO)C(=O)O`, for which the K is 1.3 10^-3/s in the test filed under Homo sapiens [3], 7.5 10^5/M/s in the test filed under Homo sapiens [4], 1.4 10^-3/s in the test listed under Homo sapiens [5] and 3 10^5/M/s in the test filed under Homo sapiens [10]. In addition, the EC50 in test [8] worked out at 24 nM.

In the case of `Cc1ncsc1-c1ccc([C@H](C)NC(=O)[C@@H]2C[C@@H](O)CN2C(=O)[C@@H](NC(=O)CCCCCCCCCCC(=O)NCCCn2cc(-c3ccc4c(c3)CCN4C(=O)Cc3cccc(OC(F)(F)F)c3)c3c(N)ncnc32)C(C)(C)C)cc1`, the outcome in [12] and in [14] was Active. Besides, the %max in test [13] amounted to 91.5%.
